Reference: ChEMBL document CHEMBL5620421, “2,6-Disubstituted 7-(naphthalen-2-ylmethyl)-7H-purines as a new class of potent antitubercular agents inhibiting DprE1” (Eur J Med Chem, 2023)
Activity calls are given as the source filed them. The calls are words filed in the database; no cut-off is given here.

What was measured:
[1] = test system: Staphylococcus epidermidis; experiment: Antibacterial activity against Staphylococcus epidermidis C1936 assessed as inhibition of bacterial growth at 125 uM incubated for 24 to 48 hrs by microdilution broth method; format: functional, organism-based; conditions: time 24-48 hrs
Escherichia coli = experiment: Antibacterial activity against Escherichia coli A1235 assessed as inhibition of bacterial growth at 125 uM incubated for 24 to 48 hrs by microdilution broth method; format: functional, organism-based; conditions: time 24-48 hrs
Klebsiella pneumoniae = experiment: Antibacterial activity against ESBL positive Klebsiella pneumoniae C1914 assessed as inhibition of bacterial growth at 125 uM incubated for 24 to 48 hrs by microdilution broth method; format: functional, organism-based; conditions: time 24-48 hrs
[2] = test system: Mycobacterium tuberculosis; experiment: Antitubercular activity against Mycobacterium tuberculosis CNCTC My 331/88 (H37Rv) infected in MONO-MAC-6 cells assessed as inhibition of bacterial growth measured after 48 hrs of incubation by MTT based ELISA; format: functional, organism-based; conditions: MONO-MAC-6, 48 h
Outline: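 MonoMac6 cells in RPMI-1640 with 10% FBS, 2 mM glutamine and gentamicin, seeded at 6.5 × 10³ cells/well the day before. Treated 48 h at 2.56 × 10⁻³–250 μM in incomplete medium with 1% DMSO. Read by MTT (3.5 h), formazan in DMSO, absorbance at 540/620 nm. IC50 from dose-response curves.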

[3] = test system: Mycobacterium tuberculosis; experiment: Antitubercular activity against Mycobacterium tuberculosis CNCTC My 331/88 (H37Rv) infected in MONO-MAC-6 cells assessed as reduction in colony forming unit growth at 25 uM measured after 48 hrs of incubation by MTT based ELISA relative to control; format: functional; parameters: scale not given: the % may be the effect or the level left

CCOc1nc(N2CCOCC2)nc2ncn(Cc3ccc4ccccc4c3)c12
Activity [1]: inactive
Activity (Escherichia coli): inactive
Activity (Klebsiella pneumoniae): inactive

CCNc1nc(N2CCOCC2)nc2ncn(Cc3ccc4ccccc4c3)c12
Activity [1]: inactive
Activity (Escherichia coli): inactive
Activity (Klebsiella pneumoniae): inactive
IC50 [2]: 57 µM
Activity [3]: >=80%

Nc1nc(N2CCOCC2)nc2ncn(Cc3ccc4ccccc4c3)c12
Activity [1]: inactive
Activity (Escherichia coli): inactive
Activity (Klebsiella pneumoniae): inactive
